Assay results gathered from unrelated publications.
Protocols differ between the studies behind these lines.
Organism: Plasmodium falciparum
Read-out: parasite growth

SMILES	method	cells	strain	time	setting	EC50
CCn1cc(-c2nc(C)no2)c(=O)c2cc(F)c(N3CCCCCC3)cc21			3D7	72 h	blood stage	35 nM
C[C@H]1[C@@H](O)O[C@@H]2O[C@@]3(C)CC[C@H]4[C@H](C)CC[C@@H]1[C@@]24OO3			NF54	48 h	gametocyte	11.5 nM
CCn1cc(C(=O)N2CCN(C)CC2)c(=O)c2cc(F)c(N3CCC(C)CC3)cc21			3D7	72 h	blood stage	> 10000 nM
CCOC(=O)c1c(NC(=O)c2ccccc2)sc2c(O)c(CCN(C)C)ccc12			3D7	48 h	blood stage	≤ 200 nM
COc1ncc(Nc2ccnc3cc(-c4ccc(S(=O)(=O)N5CCN(C)CC5)cc4)ccc23)cn1			D6		drug-resistant strain, blood stage	50 nM
COc1cc(OC)c(CCNC(=O)c2cn3cc(-c4cc(OCC(=O)O)ccc4OC)nc3s2)c(OC)c1			3D7	72 h	blood stage	2230 nM
CN1CCC(c2cc(-c3ccncc3)c(-c3ccc(F)cc3)[nH]2)CC1	SYBR Green	A10	3D7	72 h	blood stage	90 nM
Cn1cc(-c2cnc3[nH]cc(-c4cn(Cc5cccc(F)c5F)nn4)c3c2)cn1			3D7	72 h	blood stage	599 nM
Cc1nnc(Nc2ccnc3cc(-c4ccc(S(=O)(=O)N5CCN(C)CC5)cc4)ccc23)nc1C			D6		drug-resistant strain, blood stage	160 nM
CCn1cc(-c2cccnc2)c(=O)c2cc(F)c(N3CCC(C)CC3)cc21			3D7	72 h	blood stage	> 10000 nM
Cc1ccc(Nc2ccnc3cc(-c4ccc(S(=O)(=O)N5CCN(C)CC5)cc4)ccc23)cn1			D6		drug-resistant strain, blood stage	22 nM
CCCNCC(O)COc1ccccc1C(=O)CCc1ccccc1 (centres unmarked)	SYBR Green		K1		drug-resistant strain, blood stage	920 nM
CN1CCN(c2ncc(-c3ccc4c(Nc5ccc(OCc6cccc(F)c6)c(Cl)c5)ccnc4c3)cn2)CC1			D6		drug-resistant strain, blood stage	26 nM
CCn1cc(-c2nc(C)no2)c(=O)c2cc(F)c(N3CCN(C)CC3)cc21			3D7	72 h	blood stage	4570 nM
CNS(=O)(=O)c1ccccc1Nc1nc(Nc2ccc(N3CCOCC3)cc2OC)ncc1Br			3D7	72 h	blood stage	282 nM
Cc1cc(Nc2ccnc3cc(-c4ccc(S(=O)(=O)N5CCN(C)CC5)cc4)ccc23)sn1			D6		drug-resistant strain, blood stage	110 nM
CCn1cc(-c2nc(C)no2)c(=O)c2cc(F)c(N3CCC(C(C)C)CC3)cc21			3D7	72 h	blood stage	41 nM
COc1ccc(OCCCO)cc1-c1cn2cc(-c3nnc(NCCCCc4ccccc4)o3)ccc2n1			3D7	72 h	blood stage	2980 nM
COc1ccc(Nc2ccnc3cc(-c4cnc(N5CCN(C)CC5)nc4)ccc23)cc1Cl			D6		drug-resistant strain, blood stage	35 nM
CCn1cc(-c2nc(C)no2)c(=O)c2cc(F)c(N3CCN(C(C)=O)CC3)cc21			3D7	72 h	blood stage	> 10000 nM
